Assay results as given in publication PMC9070076 (RSC Advances, 2019).

Tests used:
[1] = Multicomponent pharmacokinetics in rat plasma after single i.v. EBI; assay type: in vivo, Sprague-Dawley rats; conditions: Sprague-Dawley, iv, n = 6
[2] = system: isoprenaline-induced myocardial infarction (MI) in mice; assay type: in vivo, Kunming mice; conditions: 30 mg kg^-1 i.v. for 7 days, seventh day
Summary of the method: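 Kunming mice (about 8 weeks, 20–30 g) were randomised into groups of n = 8 and given test compound i.v. for 7 days in 0.5% NaHCO₃:propylene glycol:saline (17:2:81). Isoprenaline chloride 5 mg kg⁻¹ i.p. was given days 4–5 to all groups except control. Lead II ECG ST elevation was recorded under pentobarbital. Day-7 orbital serum was taken for CK, and left-ventricle H&E sections were read at 200×. Single-tailed t test.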

[3] = 0.72 mL kg^-1, AUC0–t, Low dosage: 0.72 mL kg^-1 of 10 times concentrated EBI
[4] = 0.72 mL kg^-1, Cl, Low dosage: 0.72 mL kg^-1 of 10 times concentrated EBI
[5] = 0.72 mL kg^-1, MRT0–t, Low dosage: 0.72 mL kg^-1 of 10 times concentrated EBI
[6] = 0.72 mL kg^-1, Vd, Low dosage: 0.72 mL kg^-1 of 10 times concentrated EBI
[7] = 0.72 mL kg^-1, t 1/2, Low dosage: 0.72 mL kg^-1 of 10 times concentrated EBI
[8] = 3.6 mL kg^-1, AUC0–t, High dosage: 3.6 mL kg^-1 of 10 times concentrated EBI
[9] = 3.6 mL kg^-1, Cl, High dosage: 3.6 mL kg^-1 of 10 times concentrated EBI
[10] = 3.6 mL kg^-1, MRT0–t, High dosage: 3.6 mL kg^-1 of 10 times concentrated EBI
[11] = 3.6 mL kg^-1, Vd, High dosage: 3.6 mL kg^-1 of 10 times concentrated EBI
[12] = 3.6 mL kg^-1, t 1/2, High dosage: 3.6 mL kg^-1 of 10 times concentrated EBI

**Q.** Which AUC(0-t) [1, 3] does the source give for `O=C(O)[C@H]1O[C@@H](Oc2cc3oc(-c4ccc(O)cc4)cc(=O)c3c(O)c2O)[C@H](O)[C@@H](O)[C@@H]1O` [Scutellarin, scutellarin] here?
**A.** 1510 ± 574 ng·h/mL

**Q.** And the clearance [1, 4]?
**A.** 8.5 mL/min

**Q.** What about the MRT last [1, 5] of the same compound?
**A.** 23.4 ± 5.4 min

**Q.** And the Vd [1, 6]?
**A.** 0.9 ± 0.54 L

**Q.** And the half-life [1, 7]?
**A.** 74.4 ± 38.4 min

**Q.** What about the AUC(0-t) [1, 8] of the same compound?
**A.** 6860 ± 989 ng·h/mL

**Q.** What about the clearance [1, 9] of the same compound?
**A.** 7.5 mL/min

**Q.** What about the MRT last [1, 10] of the same compound?
**A.** 27 ± 6 min

**Q.** And the Vd [1, 11]?
**A.** 1.63 ± 0.65 L

**Q.** And the half-life [1, 12]?
**A.** 151 ± 57 min

**Q.** What about the “ST segment elevation (ECG)” value ([2]; P < 0.05 vs. model group) of the same compound?
**A.** seldom occurred

**Q.** And the “serum creatine kinase (CK) activity” value ([2]; P < 0.05 vs. model group)?
**A.** significantly decreased

**Q.** What about the “heart histopathology (H&E staining)” value ([2]; left ventricle sections) of the same compound?
**A.** mild edema, inflammatory infiltration and loss of striations in heart tissue

**Q.** With `O=C(O)/C=C/c1ccc(O)c(O)c1` [Caffeic acid, caffeic acid] as the compound, how does the AUC(0-t) [1, 3] read?
**A.** 75.2 ± 43.8 ng·h/mL

**Q.** And the clearance [1, 4]?
**A.** 8 mL/min

**Q.** What about the MRT last [1, 5] of the same compound?
**A.** 8.4 ± 2.4 min

**Q.** And the Vd [1, 6]?
**A.** 0.16 ± 0.07 L

**Q.** And the half-life [1, 7]?
**A.** 13.8 ± 1.8 min

**Q.** And the AUC(0-t) [1, 8]?
**A.** 393 ± 145 ng·h/mL

**Q.** What about the clearance [1, 9] of the same compound?
**A.** 6.83 mL/min

**Q.** What about the MRT last [1, 10] of the same compound?
**A.** 12 ± 4.2 min

**Q.** And the Vd [1, 11]?
**A.** 0.13 ± 0.06 L

**Q.** What about the half-life [1, 12] of the same compound?
**A.** 13.2 ± 4.2 min
